Test results reported in ChEMBL document CHEMBL3351600, “Sulfur, selenium and tellurium pseudopeptides: synthesis and biological evaluation” (Bioorg Med Chem, 2014).

Legend:
[1] = tested on: Micrococcus luteus; test: Antimicrobial activity against Micrococcus luteus assessed as inhibition at 20 ug/6 mm disk after 1 to 2 days by agar diffusion assay; assay type: functional
How it was run: (§1)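 Standard agar diffusion: 6-mm paper disks loaded with 20 µg of compound were placed on inoculated plates. Inhibition-zone diameter (mm) was read after 1 and 2 days of growth.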

[2] = tested on: HT-29; test: Growth inhibition of human HT-29 cells after 48 hrs; assay type: functional; details: HT-29, 48 h
How it was run: (§2)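 NCI-60 human tumour cell line panel screen run at the US National Cancer Institute under its standard cytotoxicity protocol. It covers leukaemia, NSCLC, colon, CNS, melanoma, ovarian, renal, prostate and breast lines. An initial single-dose test was followed by five-dose testing with 48 h compound exposure.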

[3] = tested on: U-251; test: Growth inhibition of human U251 cells after 48 hrs; assay type: functional; details: U-251, 48 h, read-out: pLC50 (the source's name) (converted)
How it was run: (§3)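 Run by the NCI 58-cell-line screen under its standard cytotoxicity protocol. Compounds were first tested at a single dose, then at five doses. Cells were exposed to compound for 48 h.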

[4] = tested on: MCF7; test: Growth inhibition of human MCF7 cells after 48 hrs; assay type: functional; details: MCF7, 48 h; how it was run: as §2
[5] = tested on: MDA-MB-435; test: Growth inhibition of human MDA-MB-435 cells after 48 hrs; assay type: functional; details: MDA-MB-435, 48 h; how it was run: as §2
[6] = Growth inhibition of human SF539 cells after 48 hrs; assay type: functional; details: SF-539, 48 h; how it was run: as §2
[7] = tested on: A498; test: Growth inhibition of human A498 cells after 48 hrs; assay type: functional; details: A498, 48 h; how it was run: as §2
[8] = Growth inhibition of human SF295 cells after 48 hrs; assay type: functional; details: SF-295, 48 h, read-out: pLC50 (the source's name) (converted); how it was run: as §2
[9] = tested on: Candida albicans; test: Antimicrobial activity against Candida albicans assessed as inhibition at 20 ug/6 mm disk after 1 to 2 days by agar diffusion assay; assay type: functional; how it was run: as §1
[10] = Growth inhibition of human UACC257 cells after 48 hrs; assay type: functional; details: UACC-257, 48 h; how it was run: as §3
[11] = tested on: Pseudomonas aeruginosa; test: Antimicrobial activity against Pseudomonas aeruginosa assessed as inhibition at 20 ug/6 mm disk after 1 to 2 days by agar diffusion assay; assay type: functional; how it was run: as §1
[12] = tested on: MDA-MB-468; test: Growth inhibition of human MDA-MB-468 cells after 48 hrs; assay type: functional; details: MDA-MB-468, 48 h; how it was run: as §2
[13] = Growth inhibition of human NCI-ADR-RES cells after 48 hrs; assay type: functional; how it was run: as §2
[14] = tested on: MCF7; test: Cytotoxicity against human MCF7 cells assessed as cell viability after 24 hrs incubation by MTT assay; assay type: functional, cell-based; details: MCF7, 24 h
How it was run: (§4)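 Cell lines came from DSMZ; primary human fibroblasts served as non-cancer controls. Cells were grown in medium with 10% FCS, seeded at 50,000 cells/ml, and grown 2 days at 37 °C, 10% CO2. Serial dilutions were then added for 24 h. MTT (final 0.5 mg/ml) was added for 2 h. Formazan was pelleted, PBS-washed, dissolved in isopropanol/0.4% HCl and read at 590 nm. Two parallel experiments were run. IC50 was taken as the concentration giving 50% of untreated-control absorbance.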

[15] = Growth inhibition of human MOLT4 cells after 48 hrs; assay type: functional; details: MOLT-4, 48 h; how it was run: as §2
[16] = Lipophilicity, log K of the compound by HPLC analysis
[17] = tested on: NCI-H522; test: Growth inhibition of human NCI-H522 cells after 48 hrs; assay type: functional; details: NCI-H522, 48 h; how it was run: as §2
[18] = Cytotoxicity against human fibroblasts assessed as cell viability after 24 hrs incubation by MTT assay; assay type: cell-based; details: Fibroblast; how it was run: as §4
[19] = Growth inhibition of human OVCAR5 cells after 48 hrs; assay type: functional; details: OVCAR-5, 48 h; how it was run: as §2
[20] = tested on: A-431; test: Cytotoxicity against human A431 cells assessed as cell viability after 24 hrs incubation by MTT assay; assay type: functional, cell-based; details: A-431, 24 h; how it was run: as §4
[21] = tested on: M14; test: Growth inhibition of human M14 cells after 48 hrs; assay type: functional; details: M14, 48 h; how it was run: as §2
[22] = Growth inhibition of human HCT15 cells after 48 hrs; assay type: functional; details: HCT-15, 48 h; how it was run: as §2
[23] = tested on: Klebsiella pneumoniae; test: Antimicrobial activity against Klebsiella pneumoniae assessed as inhibition at 20 ug/6 mm disk after 1 to 2 days by agar diffusion assay; assay type: functional; how it was run: as §1
[24] = Growth inhibition of human HOP92 cells after 48 hrs; assay type: functional; details: HOP-92, 48 h; how it was run: as §2
[25] = Growth inhibition of human PC3 cells after 48 hrs; assay type: functional; details: PC-3, 48 h; how it was run: as §2
[26] = tested on: ACHN; test: Growth inhibition of human ACHN cells after 48 hrs; assay type: functional; how it was run: as §2
[27] = Growth inhibition of human BT549 cells after 48 hrs; assay type: functional; details: BT-549, 48 h; how it was run: as §2
[28] = tested on: TK-10; test: Growth inhibition of human TK10 cells after 48 hrs; assay type: functional; details: TK-10, 48 h; how it was run: as §3
[29] = tested on: MDA-MB-231; test: Growth inhibition of human MDA-MB-231 cells after 48 hrs; assay type: functional; details: MDA-MB-231, 48 h; how it was run: as §2
[30] = Growth inhibition of human OVCAR3 cells after 48 hrs; assay type: functional; details: OVCAR-3, 48 h; how it was run: as §2
[31] = Growth inhibition of human EKVX cells after 48 hrs; assay type: functional; how it was run: as §2
[32] = tested on: T47D; test: Growth inhibition of human T47D cells after 48 hrs; assay type: functional; how it was run: as §3
[33] = tested on: K562; test: Growth inhibition of human K562 cells after 48 hrs; assay type: functional; details: K562, 48 h; how it was run: as §2
[34] = tested on: KM12; test: Growth inhibition of human KM12 cells after 48 hrs; assay type: functional; details: KM12, 48 h; how it was run: as §2
[35] = read-out: pLC50 (the source's name) (converted)

For `COc1ccc(N(CC(=O)NCCC[Te]c2ccccc2)C(=O)CCSC2=C(C)C(=O)c3ccccc3C2=O)cc1`, the “diameter of the inhibition zone (DIZ)” value [1] was 8 mm, the GI50 [2] was 1.62 µM and the CC50 [2, 35] was 50.1 µM. For the same compound, the TGI ([2]; read-out: pTGI (converted)) was 4.9 µM, the CC50 [3] was greater than 100 µM and the GI50 [4] was 0.49 µM. It also gave an LC50 (concentration killing 50% of cells) [4] of 75.9 µM, a TGI ([4]; read-out: pTGI (converted)) of 12 µM and a GI50 [5] of 2.45 µM. For the same compound, the CC50 [5, 35] was 26.9 µM, the TGI ([5]; read-out: pTGI (converted)) was 6.31 µM and the GI50 [6] was 2.14 µM. It also gave a CC50 [6, 35] of 7.08 µM, a TGI ([6]; read-out: pTGI (converted)) of 3.89 µM and a GI50 [7] of 1.35 µM. The TGI ([7]; read-out: pTGI (converted)) was 3.24 µM, the CC50 [8] was greater than 100 µM and the “diameter of the inhibition zone (DIZ)” value [9] was 0 mm. The GI50 [10] was 2.04 µM, the CC50 [10, 35] was 16.6 µM and the TGI ([10]; read-out: pTGI (converted)) was 5.01 µM. The “diameter of the inhibition zone (DIZ)” value [11] was 0 mm, the GI50 [12] was 1.66 µM and the LC50 [12] was 6.76 µM. The TGI ([12]; read-out: pTGI (converted)) was 3.39 µM, the GI50 [13] was 0.955 µM and the LC50 [13] was 41.7 µM. The TGI ([13]; read-out: pTGI (converted)) was 5.01 µM, the IC50 [14] was 7 µM and the GI50 [15] was 0.537 µM. For the same compound, the CC50 [15, 35] was greater than 100 µM, the TGI ([15]; read-out: pTGI (converted)) was 3.55 µM and the “log K” value [16] was -0.54. For the same compound, the GI50 [17] was 1.07 µM, the CC50 [17, 35] was greater than 100 µM and the TGI ([17]; read-out: pTGI (converted)) was 3.39 µM. The IC50 [18] was 4 µM, the GI50 [19] was 0.631 µM and the LC50 [19] was 6.46 µM. It also gave a TGI ([19]; read-out: pTGI (converted)) of 2.24 µM, an IC50 [20] of 1 µM and a GI50 [21] of 0.759 µM. For the same compound, the CC50 [21, 35] was 5.25 µM, the TGI ([21]; read-out: pTGI (converted)) was 2.14 µM and the GI50 [22] was 0.447 µM. For the same compound, the CC50 [22, 35] was 24.5 µM, the TGI ([22]; read-out: pTGI (converted)) was 2.34 µM and the “diameter of the inhibition zone (DIZ)” value [23] was 12 mm. For the same compound, the GI50 [24] was 1.45 µM, the CC50 [24, 35] was 13.2 µM and the TGI ([24]; read-out: pTGI (converted)) was 3.98 µM. The LC50 [25] was 14.8 µM, the GI50 [26] was 1.35 µM and the LC50 [26] was 6.76 µM. For the same compound, the TGI ([26]; read-out: pTGI (converted)) was 3.02 µM, the LC50 (concentration killing 50% of cells) [27] was 16.6 µM and the GI50 [28] was 2.82 µM. It also gave an LC50 [28] of 28.8 µM, a TGI ([28]; read-out: pTGI (converted)) of 6.92 µM and a Retention_time of 0.938 min. The GI50 [29] was 1.23 µM, the LC50 [29] was 14.8 µM and the TGI ([29]; read-out: pTGI (converted)) was 3.89 µM. For the same compound, the GI50 [30] was 1.17 µM, the CC50 [30, 35] was 5.62 µM and the TGI ([30]; read-out: pTGI (converted)) was 2.04 µM. It also gave a GI50 [31] of 0.38 µM, a CC50 [31, 35] greater than 100 µM and a TGI ([31]; read-out: pTGI (converted)) of 3.31 µM. For the same compound, the GI50 [32] was 1.55 µM, the TGI ([32]; read-out: pTGI (converted)) was 3.55 µM and the GI50 [33] was 1.95 µM. It also gave a CC50 [33, 35] greater than 100 µM, a TGI ([33]; read-out: pTGI (converted)) of 5.13 µM and a GI50 [34] of 0.417 µM. The CC50 [34, 35] was 5.13 µM and the TGI ([34]; read-out: pTGI (converted)) was 1.51 µM.
